Assay results: ChEMBL document CHEMBL1140666, “Synthesis and evaluation of alpha,beta-unsaturated alpha-aryl-substituted fosmidomycin analogues as DXR inhibitors” (Bioorg Med Chem Lett, 2007)
pIC50: −log10 of the molar value.

Experiment: Inhibition of Escherichia coli DXR
Procedure, shortened: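 Recombinant E. coli DXR was used. Conversion of substrate DOXP to MEP was followed through the reaction's NADPH dependence, and IC50 was derived from this.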

| pIC50 | SMILES |
| --- | --- |
| < 4.52 | CC(=O)N(O)C/C=C(/c1ccccc1)P(=O)(O)O |
| < 4.52 | CC(=O)N(O)C/C=C(/c1cccc([N+](=O)[O-])c1)P(=O)(O)O |
| < 4.52 | CC(=O)N(O)C/C=C(/c1ccsc1)P(=O)(O)O |
| 5.24 | CC(=O)N(O)C/C=C(\c1ccccc1)P(=O)(O)O |

Second part, the compound before the results:

| SMILES | pIC50 |
| --- | --- |
| O=CN(O)CCC(c1ccc(Cl)c(Cl)c1)P(=O)(O)O (configuration not stated) | 7.23 |
| CC(=O)N(O)C/C=C(/c1ccc([N+](=O)[O-])cc1)P(=O)(O)O | 4.47 |
| CC(=O)N(O)C/C=C(\c1ccc(C#N)cc1)P(=O)(O)O | 4.80 |
| CC(=O)N(O)C/C=C(\Br)P(=O)(O)O | 6.35 |
| CC(=O)N(O)C/C=C(\c1ccc(Cl)c(Cl)c1)P(=O)(O)O | 5.26 |
| CC(=O)N(O)C/C=C(/c1cccs1)P(=O)(O)O | 4.38 |
| O=CN(O)CCCP(=O)(O)O [FOSMIDOMYCIN] | 7.47 |
| CC(=O)N(O)CCCP(=O)(O)O [FR-900098] | 7.49 |
